# From PubChem BioAssay
# OX1R antag-1: human HCRTR1 antagonism; actives 0.43% (n = 330,000); O43613; inhibition, % at 5 µM; AID 434989; CHO/OX1R cells, Fluo-8 calcium fluorescence, orexin A;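 active = inhibition above its plate's threshold, mean inhibition of all tested compounds on the plate plus 3 SD, cut at about 37% in these data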;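 note: 0% = orexin A challenge wells and 100% = SB-334867-A antagonist wells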
# CHO parental Ca: counter-screen for OX1R antagonists: effect in parental CHO cells; AID 463079; parental CHO-K1, ATP-induced calcium, Fluo-8 fluorescence; actives 0.63% (n = 330,000); inhibition, % at 5.6 µM;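 active = inhibition above that plate's mean sample inhibition plus 3 SD, cut at about 26% in these data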;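 note: 0% = ATP-challenged DMSO wells and 100% = DMSO wells without ATP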
#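 Test system: untransfected parental CHO cell line; also added: ATP stimulus; dosing: 5.6 µM, single dose; signal: calcium-sensitive Fluo-8 fluorescence; measure: percent inhibition of ATP-evoked calcium rise, normalized to controls; benchmarks: low control ATP plus DMSO, high control DMSO only; replication: one well per compound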
# GalR3 antagonist: blocks the human galanin receptor 3; HEK293 GalR3-CNG cAMP membrane potential fluorescence; galR3 body fused to GalR1 C-terminus; inhibition, % at 3 µM; actives 0.44% (n = 360,000); O60755;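 active = inhibition above the screen-wide average plus 3 SD, cut at about 13% in these data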;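 note: forskolin and galanin both at EC90 stimulate the cells; cAMP rise reported by CNG channel membrane potential dye signal; 0% = forskolin plus galanin with DMSO and 100% = forskolin alone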
# Target sequence (O60755 1-299 limits assumed): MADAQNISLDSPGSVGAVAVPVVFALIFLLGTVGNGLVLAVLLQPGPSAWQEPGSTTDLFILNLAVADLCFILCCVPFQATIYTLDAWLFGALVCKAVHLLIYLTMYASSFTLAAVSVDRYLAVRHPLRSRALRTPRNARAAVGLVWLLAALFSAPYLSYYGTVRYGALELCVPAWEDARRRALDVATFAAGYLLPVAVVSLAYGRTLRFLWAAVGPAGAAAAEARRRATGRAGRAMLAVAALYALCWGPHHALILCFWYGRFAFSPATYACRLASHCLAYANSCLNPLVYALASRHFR
# TAAR1 ag: agonists of human TAAR1; activation, % at 3 µM; AID 624467; CHO RD-HGA16 TAAR1, Fluo-8 calcium fluorescence; vehicle wells 0%, saturating PEA agonist 100%; Q96RJ0; actives 0.99% (n = 360,000);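 active = activation above the mean activation of all test compounds in the run plus 3 SD, cut at about 38% in these data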
# Target sequence (Q96RJ0 whole entry, looked up): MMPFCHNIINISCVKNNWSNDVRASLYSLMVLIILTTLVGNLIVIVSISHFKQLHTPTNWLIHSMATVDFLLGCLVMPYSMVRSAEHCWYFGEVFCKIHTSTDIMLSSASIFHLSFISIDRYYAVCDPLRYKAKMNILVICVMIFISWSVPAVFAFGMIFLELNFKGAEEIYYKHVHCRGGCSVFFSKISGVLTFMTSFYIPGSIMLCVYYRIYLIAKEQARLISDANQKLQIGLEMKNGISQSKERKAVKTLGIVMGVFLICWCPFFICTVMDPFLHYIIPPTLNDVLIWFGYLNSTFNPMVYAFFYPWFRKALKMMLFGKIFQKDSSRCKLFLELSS
#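 Test system: RD-HGA16 (CHO) cells co-expressing Gα16 and hTAAR1; dosing: one-point dosing at 3 µM (nominal); timing: 17-24 h seeding, 75 min 37 °C dye, 30 min RT; signal: kinetic Fluo-8 calcium fluorescence; read-out basis: % activation relative to PEA EC100 response; controls: DMSO and PEA EC100; replicates: n 1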
# TAAR1 antagonist: antagonists of human TAAR1; CHO RD-HGA16 TAAR1, Fluo-8 calcium fluorescence, antagonist; AID 624466; inhibition, % at 3 µM; actives 1.5% (n = 360,000);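 active = inhibition above a per-plate cutoff, the mean inhibition of test compounds on that plate plus 3 SD, cut at about 49% in these data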;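 note: 0% = DMSO plus EC80 beta-PEA response and 100% = DMSO alone without agonist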
#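 Test system – hTAAR1-expressing CHO RD-HGA16 cells, Gα16-coupled · Also added – β-PEA at EC80 concentration, post-compound challenge · Compound – 3 µM, single point · Incubation – dye loading 75 min at 37 °C, then 30 min room temperature · Measured by – Fluo-8 intracellular calcium dye fluorescence, real-time kinetic reads · Benchmarks – vehicle and agonist controls · Replicates – singlicate, one well per test compound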
# OX1R antag-2: blocks the human orexin 1 receptor; O43613; OX1R-expressing cells, FRET antagonist read-out; inhibition, % at 6.6 µM; actives 1.8% (n = 330,000); AID 485270; in the data active = inhibition mostly above about 38%, no sharp cut-off; inactive = mostly below about 40%;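 note: 0% = agonist challenge alone and 100% = reference antagonist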
# Active calls of the source: *; / = no result given. Compounds with a hit are over-represented: about 4.3% of the library has one in this group of screens.
SMILES,OX1R antag-1,CHO parental Ca,GalR3 antagonist,TAAR1 ag,TAAR1 antagonist,OX1R antag-2
COc1ccc(-c2ccc3[nH]c4c(c3c2)CCN2C(=O)[C@@H]([C@H](C)O)[C@@H](N(C)C(=O)Nc3ccc(F)cc3)C[C@@H]42)cc1,/,/,-2,7,49*,/
Nc1ccc(-c2nc3nc(N)nc(N)c3nc2-c2ccc(N)cc2)cc1,-8,-2,-9,-1,-6,40*
O=C(NCc1ccco1)C(Cc1ccccc1)NS(=O)(=O)c1cccc2nsnc12 (stereo not drawn),-18,-21,0,7,-15,51*
O=C(OCC(=O)N1CCCC1)c1ccc(Cl)c([N+](=O)[O-])c1,1,-2,-9,1,-4,65*
CC(C)C[C@H](NC(=O)c1nc[nH]c1C(=O)NC1CCN(C(=O)OC(C)(C)C)CC1)C(=O)OCc1ccccc1,-17,34*,-7,6,19,26
CCC(CC)c1nnc(NC(=O)c2c(C)nn(Cc3ccccc3Cl)c2C)s1,-9,-12,4,41*,15,-9
O=C(CSc1cccc[n+]1[O-])Nc1ccc(C(F)(F)F)cc1[N+](=O)[O-],0,-6,-7,1,-18,48
COc1cccc(/C=N/NC(=O)CSc2nnc(C)n2-c2ccccc2)c1O,-16,-13,-2,13,-5,23
[O-]/[N+](=N\Nc1ccc(Cl)cc1)c1ccccc1,/,/,-6,0,-4,/
O=C(CN1C(=O)NC2(CCCC2)C1=O)NNC(=O)c1ccccc1,-8,-11,-3,-1,-1,16
COc1ccc(CNCCc2ccc(Cl)cc2)cc1OCc1ccccc1,2,42*,/,/,/,8
COc1ccc(OC)c(Nc2cc3ccccc3c(=O)[nH]2)c1,-21,-11,-9,10,19,68*
CC(C)(C)OC(=O)NCCCCCNC(=O)c1[nH]cnc1C(=O)N[C@@H](CCCCNC(=O)OC(C)(C)C)C(=O)OC(C)(C)C,-34,-17,/,/,/,21
COc1ccc(NC(=O)COC(=O)/C=C/c2cccs2)c(OC)c1,-10,-24,-7,1,-9,4
COc1cccc(OCC(=O)N(Cc2nc(-c3ccc(Cl)cc3)no2)C(C)C)c1,-10,-16,-1,1,-20,47*
COc1ccc2sc(-c3ccc(SC)cc3)c(-c3ccc(O)cc3)c2c1,39,17,-7,20,58*,15
CCN(CC)c1ncnc2c1ncn2[C@H]1CN(Cc2cc(OC)c(OC)c(OC)c2)C[C@@H](CO)O1,/,/,5,1,-15,/
Cc1ccc(S(=O)(=O)N2C[C@H]3[C@H]4C(=O)N(Cc5ccccc5)C(=O)[C@H]4CC(=O)[C@H]3[C@@H]2c2cccc3ccccc23)cc1,/,/,-6,0,-3,/
C=CCC[C@H](Cc1ccc(F)cc1)C(=O)OC[C@@H](Cc1c[nH]c2ccccc12)NC(=O)[C@H](CC=C)CC(=O)N(CCO)Cc1ccccc1,6,4,2,14,65*,16
CN(CCC#N)C(=O)COC(=O)c1c2c(nc3ccccc13)/C(=C/c1ccco1)CC2,4,5,4,-1,-11,39
O=C1[C@@H]2C(Cc3ccc(O)cc3)NC3(C(=O)Nc4ccc(F)cc43)[C@@H]2C(=O)N1c1ccccc1 (stereo partly drawn),-17,0,-2,3,-1,19
CN(c1ccccc1)S(=O)(=O)c1cc(C(=O)Nc2ccccc2N2CCOCC2)ccc1Cl,/,/,-7,3,17,/
COc1ccc(C(=O)CSC2=NS(=O)(=O)c3cc(Cl)ccc3N2)cc1,-11,-7,1,5,-23,62*
CCN(CC)S(=O)(=O)c1ccc2oc(SCc3ccc(F)cc3)nc2c1,20,40*,-4,11,55*,29
COC(=O)[C@]12CCCCC=C1N(CCc1ccc(OC)c(OC)c1)C(=O)[C@H](CC(=O)N1CCCC1)C2,/,/,-1,9,34,/
SMILES,OX1R antag-1,CHO parental Ca,GalR3 antagonist,TAAR1 ag,TAAR1 antagonist,OX1R antag-2
CCCCN1C(=O)C(CC(=O)NCc2ccco2)CC(C(=O)N(C(C)C)C(C)C)=C1C (stereo not drawn),/,/,-5,-1,0,/
CCc1ccccc1N(C1=NCCCS1)S(=O)(=O)c1ccc(C(C)(C)C)cc1,0,4,2,0,-10,51*
CC(=O)NC(=S)Nc1ccccc1N1CCN(C(=O)c2ccccc2)CC1,-22,-22,-7,15,6,5
O=C1NC[C@H](CCCCN2C[C@H](Cc3ccc(O)cc3)N(CCC3CCCCC3)C(=O)C2=O)N(CC2CCCCC2)C1=O,/,/,-1,3,-15,/
COc1ccc(/C=N\NC(=O)c2ccc(F)cc2)cc1COc1cc(F)ccc1[N+](=O)[O-],/,/,-5,4,53*,/
CSc1ccc(Cl)c(C(=O)NCCOc2cc(C)ccc2C(C)C)c1,46*,53*,-13,0,42,27
O=C(O)c1oc2ccccc2c1CSc1ccc(Cl)cc1,-11,1,-7,-2,1,63*
CN1C(=O)CC2(C)C1=CCc1scnc12 (stereo not drawn),/,/,-6,1,-6,/
O=C(Nc1ccc(F)c(Cl)c1)Nc1csc2ccccc12,50*,40*,-4,6,39,67*
Cc1cc(C)c(NC(=S)NC(CO)(CO)CO)c(C)c1,-12,1,2,7,-13,11
CCOc1ccc(-c2cc(C(=O)Nc3ccc4c(c3)OCCO4)c3ccccc3n2)cc1,-19,-21,1,14,67*,13
CC(=O)N1CCOc2ccc(S(=O)(=O)N3CCN(c4cc(C)ccc4C)CC3)cc21,-18,-4,-1,-1,5,13
COC(=O)c1cc(C(=O)NNC(=O)c2ccc3c(c2)OCO3)cc([N+](=O)[O-])c1,-22,-11,-5,0,-9,54*
COc1cccc(S(=O)(=O)N(C)C[C@@H]2Oc3ncc(Br)cc3C(=O)N([C@H](C)CO)C[C@@H]2C)c1,/,/,-3,0,13,/
CC(C)OC(=O)NCCOC(=O)Nc1cccc(Cl)c1,48*,37*,-3,14,30,59
CC(C)C[C@H]1CN=C(Nc2ccccc2)N1CCC1CCCC1,-35,-22,-5,25,-6,22
CC1=NN(C(N)=S)C(=O)C1N=Nc1c(Br)cc(Br)cc1Br (stereo not drawn),8,-2,-10,39*,41,19
CO[C@@H]1CN(C)C(=O)c2ccc(NC(=O)C3CCCC3)cc2OC[C@@H](C)N(Cc2ccc(F)cc2)C[C@H]1C,/,/,-1,3,-9,/
CC(=O)N(O)c1ccc(C=Cc2ccccc2)cc1,/,/,-8,4,-20,/
COCCCNC(=S)N1CCN(c2nc(-c3ccc(F)cc3)cs2)CC1,-7,18,-10,9,52*,24
Cc1ccc(-c2csc(NC(=S)NC(=O)/C=C/c3ccco3)n2)cc1,-7,-4,-4,12,12,13
